Measurements as given in ChEMBL document CHEMBL1287651, “Synthesis and in vitro antibacterial activity of fluoroquinolone derivatives containing 3-(N'-alkoxycarbamimidoyl)-4-(alkoxyimino) pyrrolidines” (2010).
Converted amounts (≈) assume the structure as drawn.

Tests used:
Assay type in all cases: functional
Staphylococcus aureus [1] = experiment: Antibacterial activity against Staphylococcus aureus ATCC […] after 18 to 24 hrs by twofold serial dilution method
Method in brief: (§1)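 MIC determined by the standard twofold serial dilution method on agar media, screening against Gram-positive and Gram-negative strains. Levofloxacin and gemifloxacin were run alongside as reference drugs.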

Staphylococcus aureus [2] = experiment: Antibacterial activity against methicillin-resistant Staphylococcus aureus 08-1 after 18 to 24 hrs by twofold serial dilution method
Method in brief: (§2)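 Standard twofold serial agar dilution method on agar media for MIC determination. Screened against representative Gram-positive and Gram-negative strains. Levofloxacin and GMFX served as control drugs.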

Staphylococcus aureus [3] = experiment: Antibacterial activity against methicillin-sensitive Staphylococcus aureus 08-2 after 18 to 24 hrs by twofold serial dilution method; method in brief: as §2
[4] = system: Staphylococcus epidermidis; experiment: Antibacterial activity against methicillin-resistant Staphylococcus epidermidis 09-2 after 18 to 24 hrs by twofold serial dilution method; method in brief: as §2
[5] = system: Staphylococcus epidermidis; experiment: Antibacterial activity against methicillin-resistant Staphylococcus epidermidis 09-3 after 18 to 24 hrs by twofold serial dilution method; method in brief: as §2
[6] = system: Staphylococcus epidermidis; experiment: Antibacterial activity against methicillin-resistant Staphylococcus epidermidis 09-4 after 18 to 24 hrs by twofold serial dilution method; method in brief: as §2
[7] = system: Staphylococcus epidermidis; experiment: Antibacterial activity against methicillin-sensitive Staphylococcus epidermidis 09-3 after 18 to 24 hrs by twofold serial dilution method; method in brief: as §2
[8] = system: Staphylococcus epidermidis; experiment: Antibacterial activity against methicillin-sensitive Staphylococcus epidermidis 09-6 after 18 to 24 hrs by twofold serial dilution method; method in brief: as §2
Streptococcus pneumoniae [9] = experiment: Antibacterial activity against Streptococcus pneumoniae 08-2 after 18 to 24 hrs by twofold serial dilution method; method in brief: as §1
Streptococcus pneumoniae [10] = experiment: Antibacterial activity against Streptococcus pneumoniae 08-4 after 18 to 24 hrs by twofold serial dilution method; method in brief: as §1
Enterococcus faecium [11] = experiment: Antibacterial activity against Enterococcus faecium 08-2 after 18 to 24 hrs by twofold serial dilution method; method in brief: as §1
Enterococcus faecium [12] = experiment: Antibacterial activity against Enterococcus faecium 08-7 after 18 to 24 hrs by twofold serial dilution method; method in brief: as §1
Enterococcus faecalis [13] = experiment: Antibacterial activity against Enterococcus faecalis 08-10 after 18 to 24 hrs by twofold serial dilution method; method in brief: as §1
Enterococcus faecalis [14] = experiment: Antibacterial activity against Enterococcus faecalis 08-12 after 18 to 24 hrs by twofold serial dilution method; method in brief: as §1
Escherichia coli [15] = experiment: Antibacterial activity against Escherichia coli ATCC 25922 after 18 to 24 hrs by twofold serial dilution method; method in brief: as §1
Escherichia coli [16] = experiment: Antibacterial activity against Escherichia coli 08-21 after 18 to 24 hrs by twofold serial dilution method; method in brief: as §1
Escherichia coli [17] = experiment: Antibacterial activity against Escherichia coli 08-22 after 18 to 24 hrs by twofold serial dilution method; method in brief: as §1
Klebsiella pneumoniae [18] = experiment: Antibacterial activity against Klebsiella pneumoniae 09-21 after 18 to 24 hrs by twofold serial dilution method; method in brief: as §1
Klebsiella pneumoniae [19] = experiment: Antibacterial activity against Klebsiella pneumoniae 09-22 after 18 to 24 hrs by twofold serial dilution method; method in brief: as §1
Klebsiella pneumoniae [20] = experiment: Antibacterial activity against Klebsiella pneumoniae 09-23 after 18 to 24 hrs by twofold serial dilution method; method in brief: as §1
Pseudomonas aeruginosa [21] = experiment: Antibacterial activity against Pseudomonas aeruginosa ATCC 27853 after 18 to 24 hrs by twofold serial dilution method; method in brief: as §1
Pseudomonas aeruginosa [22] = experiment: Antibacterial activity against Pseudomonas aeruginosa 09-32 after 18 to 24 hrs by twofold serial dilution method; method in brief: as §1
Pseudomonas aeruginosa [23] = experiment: Antibacterial activity against Pseudomonas aeruginosa 09-33 after 18 to 24 hrs by twofold serial dilution method; method in brief: as §1
Pseudomonas aeruginosa [24] = experiment: Antibacterial activity against Pseudomonas aeruginosa 09-34 after 18 to 24 hrs by twofold serial dilution method; method in brief: as §1
Pseudomonas aeruginosa [25] = experiment: Antibacterial activity against Pseudomonas aeruginosa 09-35 after 18 to 24 hrs by twofold serial dilution method; method in brief: as §1

| Structure (SMILES) | MIC (Staphylococcus aureus [1]) [µg/mL] | MIC (Staphylococcus aureus [2]) [µg/mL] | MIC (Staphylococcus aureus [3]) [µg/mL] | MIC [4] [µg/mL] | MIC [5] [µg/mL] | MIC [6] [µg/mL] | MIC [7] [µg/mL] | MIC [8] [µg/mL] | MIC (Streptococcus pneumoniae [9]) [µg/mL] | MIC (Streptococcus pneumoniae [10]) [µg/mL] | MIC (Enterococcus faecium [11]) [µg/mL] | MIC (Enterococcus faecium [12]) [µg/mL] | MIC (Enterococcus faecalis [13]) [µg/mL] | MIC (Enterococcus faecalis [14]) [µg/mL] | MIC (Escherichia coli [15]) [µg/mL] | MIC (Escherichia coli [16]) [µg/mL] | MIC (Escherichia coli [17]) [µg/mL] | MIC (Klebsiella pneumoniae [18]) [µg/mL] | MIC (Klebsiella pneumoniae [19]) [µg/mL] | MIC (Klebsiella pneumoniae [20]) [µg/mL] | further results |
| --- | --- | --- | --- | --- | --- | --- | --- | --- | --- | --- | --- | --- | --- | --- | --- | --- | --- | --- | --- | --- | --- |
| CCO/N=C1\CN(c2c(F)cc3c(=O)c(C(=O)O)cn(CC)c3c2F)CC1/C(N)=N\O (stereo not given) | 1 (≈ 2.29 µM) | 1 (≈ 2.29 µM) | 1 (≈ 2.29 µM) | 1 (≈ 2.29 µM) | 0.25 (≈ 0.572 µM) | 1 (≈ 2.29 µM) | 0.125 (≈ 0.286 µM) | 0.125 (≈ 0.286 µM) | 16 (≈ 36.6 µM) | > 128 | > 128 | > 128 | > 128 | > 128 | > 128 | > 128 | 16 (≈ 36.6 µM) | > 128 | > 128 | > 128 | MIC (Pseudomonas aeruginosa [21]): > 128 µg/mL; MIC (Pseudomonas aeruginosa [22]): > 128 µg/mL; MIC (Pseudomonas aeruginosa [23]): > 128 µg/mL; MIC (Pseudomonas aeruginosa [24]): > 128 µg/mL; MIC (Pseudomonas aeruginosa [25]): > 128 µg/mL |
| CCO/N=C1\CN(c2c(F)cc3c(=O)c(C(=O)O)cn(C4CC4)c3c2OC)CC1/C(N)=N\O (stereo not given) | 0.25 (≈ 0.542 µM) | 0.25 (≈ 0.542 µM) | 0.25 (≈ 0.542 µM) | 0.5 (≈ 1.08 µM) | 0.25 (≈ 0.542 µM) | 0.5 (≈ 1.08 µM) | 0.25 (≈ 0.542 µM) | 0.25 (≈ 0.542 µM) | 1 (≈ 2.17 µM) | 1 (≈ 2.17 µM) | > 128 | > 128 | > 128 | > 128 | 128 (≈ 277 µM) | > 128 | > 128 | > 128 | 4 (≈ 8.67 µM) | > 128 | MIC (Pseudomonas aeruginosa [21]): 32 µg/mL (≈ 69.3 µM); MIC (Pseudomonas aeruginosa [22]): 64 µg/mL (≈ 139 µM); MIC (Pseudomonas aeruginosa [23]): > 128 µg/mL; MIC (Pseudomonas aeruginosa [24]): > 128 µg/mL; MIC (Pseudomonas aeruginosa [25]): 64 µg/mL (≈ 139 µM) |
| CCO/N=C(/N)C1CN(c2c(F)cc3c(=O)c(C(=O)O)cn(C4CC4)c3c2F)C/C1=N\OC (stereo not given) | 0.06 (≈ 0.129 µM) | 0.06 (≈ 0.129 µM) | 0.06 (≈ 0.129 µM) | 0.06 (≈ 0.129 µM) | 0.06 (≈ 0.129 µM) | 0.06 (≈ 0.129 µM) | 0.06 (≈ 0.129 µM) | 0.06 (≈ 0.129 µM) | 32 (≈ 69 µM) | 1 (≈ 2.16 µM) | > 128 | > 128 | > 128 | > 128 | > 128 | > 128 | > 128 | > 128 | 2 (≈ 4.32 µM) | > 128 | MIC (Pseudomonas aeruginosa [21]): > 128 µg/mL; MIC (Pseudomonas aeruginosa [22]): > 128 µg/mL; MIC (Pseudomonas aeruginosa [23]): > 128 µg/mL; MIC (Pseudomonas aeruginosa [24]): > 128 µg/mL; MIC (Pseudomonas aeruginosa [25]): > 128 µg/mL |
| CO/N=C1\CN(c2nc3c(cc2F)c(=O)c(C(=O)O)cn3C2CC2)CC1/C(N)=N\OC (stereo not given) | 0.25 (≈ 0.578 µM) | 0.25 (≈ 0.578 µM) | 1 (≈ 2.31 µM) | 1 (≈ 2.31 µM) | 0.25 (≈ 0.578 µM) | 0.25 (≈ 0.578 µM) | 0.25 (≈ 0.578 µM) | 0.25 (≈ 0.578 µM) | > 128 | 1 (≈ 2.31 µM) | > 128 | > 128 | > 128 | > 128 | 128 (≈ 296 µM) | > 128 | > 128 | > 128 | 1 (≈ 2.31 µM) | > 128 | MIC (Pseudomonas aeruginosa [21]): 64 µg/mL (≈ 148 µM); MIC (Pseudomonas aeruginosa [22]): 128 µg/mL (≈ 296 µM); MIC (Pseudomonas aeruginosa [23]): > 128 µg/mL; MIC (Pseudomonas aeruginosa [24]): > 128 µg/mL; MIC (Pseudomonas aeruginosa [25]): 64 µg/mL (≈ 148 µM) |
